The text below walks through data of article PMC11359625 (ACS Omega, 2024).

Converted amounts (≈) assume the structure as drawn. Like-named read-outs stand apart in the source and are kept apart here.

Series [1] has as its system PTP1B. The conditions noted are these: cited from earlier work.
The test system of series [2] is PTP1B. The conditions noted are these: cited from earlier work. The source holds these as a separate data set.
Series [3] concerns HepG2 cells. Kind of series: MTT cytotoxicity assay. Type of series: cell-based. The conditions noted are these: up to 50 μM, 24 h. The method, boiled down: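 Normal HepG2 cells seeded at 5 × 10³ cells/well and grown 24 h. Test compound in DMSO added at […] for 24 h. MTT then added, and absorbance used to calculate percent cell viability.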
The next series has as its system IR-HepG2 cells. Kind of series: 2-NBDG glucose uptake in insulin-resistant HepG2 cells. The conditions noted are these: 24 h treatment, concentration-dependent. Type of series: cell-based. In outline: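 Insulin resistance induced in confluent HepG2 (5 × 10³ cells/well; MEM, 10% FBS, 37 °C, 5% CO2) with 1 μM insulin for 24 h. Test compound added at several concentrations below 50 μM for 24 h, then 1 μM insulin for 30 min and 50 μM 2-NBDG for 30 min. Cells washed with ice-cold PBS; fluorescence read at ex 485/em 528 nm. Uptake expressed relative to untreated normal HepG2 (100%); mean ± SEM, triplicate.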

For series [4], the system named is HepG2 cells. The conditions noted are these: up to 40 μM; ref Xue et al.; cited from earlier work.
Series [5] has as its system PTP1B mRNA in IR-HepG2 cells. Kind of series: PTP1B mRNA expression by real-time qPCR. In kind it is cell-based. A general note: In qPCR the cycle at which signal appears reflects the starting amount.
The target of series [6] is AR (Homo sapiens, UniProt P15121). In words: Kinetic study, Lineweaver–Burk plot, AR. In kind it is biochemical. The conditions noted are these: alkannin 0-20 μM. In outline:
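Recombinant human aldose reductase in 0.05 M sodium phosphate, pH 6.2, with 0.3 mM NADPH and DL-glyceraldehyde substrate, at several test-compound concentrations. Activity followed as the fall in NADPH absorbance at 340 nm over 4 min. Inhibition type assigned from a Lineweaver–Burk double-reciprocal plot; mean ± SEM of triplicate experiments.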

A further series deals with C57BL/KsJ-db/db mice. The conditions noted are these: 20 and 40 mg/kg body weight; cited from earlier work.
For series [7], the target named is T1, PTP1B (Homo sapiens, UniProt P18031).
T1 sequence (P18031 1-435): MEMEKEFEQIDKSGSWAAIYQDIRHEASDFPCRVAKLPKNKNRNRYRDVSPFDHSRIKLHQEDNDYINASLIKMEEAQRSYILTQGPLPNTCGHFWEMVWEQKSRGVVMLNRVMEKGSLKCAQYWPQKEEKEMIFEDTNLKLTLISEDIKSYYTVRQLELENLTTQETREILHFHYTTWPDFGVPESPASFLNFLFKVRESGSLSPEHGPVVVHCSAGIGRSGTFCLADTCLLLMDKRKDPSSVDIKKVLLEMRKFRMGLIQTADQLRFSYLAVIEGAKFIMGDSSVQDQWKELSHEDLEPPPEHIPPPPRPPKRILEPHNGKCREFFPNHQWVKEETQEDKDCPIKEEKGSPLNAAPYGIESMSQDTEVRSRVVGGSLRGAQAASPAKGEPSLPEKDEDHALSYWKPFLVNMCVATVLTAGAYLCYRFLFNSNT
Kind of series: PTP1B inhibitory activity with pNPP substrate. In kind it is biochemical.

In series [8] the target is Recombinant human aldose reductase (Homo sapiens, UniProt P15121). In words: AR activity assay. Type of series: biochemical.
Series [9] addresses T1, PTP1B. In words: Kinetic study, Lineweaver–Burk plot, PTP1B. In kind it is biochemical. The conditions noted are these: alkannin 0-20 μM. The method, boiled down: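 Recombinant human PTP1B (0.5 units in PTP1B reaction buffer) preincubated with the test compound at several concentrations for 10 min at 37 °C. pNPP substrate then added and incubated 15 min at 37 °C; reaction stopped with 10 M NaOH and read at 405 nm. Inhibition type taken from a Lineweaver–Burk plot; mean ± SEM, triplicate experiments.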

Series [10] concerns AR. The conditions noted are these: read-out: IC50 AR inhibition; in vitro; cited from earlier work.
In another series the test system is human recombinant AR. The conditions noted are these: cited from earlier work.
The subject of series [11] is AR. The conditions noted are these: cited from earlier work.
The subject of series [12] is AR. The conditions noted are these: cited from earlier work. This is another data set of the same source.
A further series deals with human lens AR. The conditions noted are these: at a dose of 5 μM; cited from earlier work.
The test system of a further series is polyol pathway. The conditions noted are these: cited from earlier work.

With `O=C(O)[C@H]1O[C@@H](Oc2c(-c3ccc(O)c(O)c3)oc3cc(O)cc(O)c3c2=O)[C@H](O)[C@@H](O)[C@@H]1O` [quercetin-3-O-β-D-glucuronide], the “IC50 PTP1B inhibitory activity” value in the series with PTP1B [1] was 7.39 ± 1.15 µg/mL (≈ 15.4 µM).
`CC(C)=CCc1c(-c2ccc(O)cc2O)oc2c([C@H]3C=C(C)C[C@@H](c4ccc(O)cc4O)[C@@H]3C(=O)c3ccc(O)cc3O)c(O)cc(O)c2c1=O` [kuwanon G]: the “type of PTP1B enzyme inhibition” value in the series with PTP1B [2] is listed as “mixed-type”.
In the case of `CC(C)=CC[C@H](O)C1=CC(=O)c2c(O)ccc(O)c2C1=O` [Alkannin], the “cytotoxicity on normal HepG2 cells (MTT)” value with HepG2 cells [3] is “insignificant cytotoxicity”. Moreover, the “insulin-stimulated 2-NBDG uptake” value in the series with IR-HepG2 cells is recorded as “significantly enhanced”. Also, in the series on HepG2 cells [4], the “effect in HepG2 cells pretreated with palmitic acid” value is listed as “protective role”. In addition, in series [5], the “PTP1B mRNA expression” value was “significantly reduced”. In addition, the “type of inhibition of AR” value at AR [6] is “mixed-inhibition”. Moreover, the “effect on liver injury and inflammation in diabetic mice” value in the series on C57BL/KsJ-db/db mice is “protective role”. The IC50 (as a rule, the concentration that inhibits the measured activity by half) at PTP1B [7] turned out to be 19.5 µM; in series [8] it was 22.8 µM. In addition, on PTP1B [9], the “type of inhibition of PTP1B” value is reported as “mixed-inhibition”.
For the compound `COc1cc(/C=C/C(=O)CC(=O)/C=C/c2ccc(O)c(OC)c2)ccc1O` [curcumin], the IC50 in the series on AR [10] is 6.8 µM. In the series on human recombinant AR, the “manner of inhibition of human recombinant AR” value was “noncompetitive”.
`O=C1C=C(O)C(=O)C=C1O` [2,5-dihydroxy-p-benzoquinone]: the “manner of AR inhibition” value in the series on AR [11] is listed as “noncompetitive”.
As for `CC1=C[C@H]2c3c(O)cc(-c4cc5ccc(O)cc5o4)cc3O[C@@]3(c4ccc(O)cc4O)Oc4cc(O)ccc4[C@H](C1)[C@@H]23` [mulberrofuran G], the “type of PTP1B enzyme inhibition” value in the series with PTP1B [2] was “mixed-type”.
On to `O=c1c(O)c(-c2ccc(O)c(O)c2)oc2cc(O)cc(O)c12` [Quercetin], for which the AR inhibition in the series with AR [12] (at a dose of 10 μM) is 95%. Moreover, in the series on AR [12], the “manner of AR inhibition” value is recorded as “noncompetitive”. Moreover, in the series on human lens AR, the “inhibition of human lens AR” value is recorded as 50%. In addition, in the series on polyol pathway, the “reduction in the accumulation of xylitol” value was 80%.
As to `O=C(O)[C@H]1O[C@@H](Oc2c(-c3cc(O)c(O)c(O)c3)oc3cc(O)cc(O)c3c2=O)[C@H](O)[C@@H](O)[C@@H]1O` [myricetin-3-O-β-Dglucuronide], the “IC50 PTP1B inhibitory activity” value in the series on PTP1B [1] is 9.47 ± 3.31 µg/mL (≈ 19.2 µM).
`Cc1cc2c3c(c1)-c1c(O)cc(-c4cc5ccc(O)cc5o4)cc1OC3(c1ccc(O)cc1O)Oc1cc(O)ccc1-2` (stereo not drawn) [albanol B]: the “type of PTP1B enzyme inhibition” value in the series with PTP1B [2] was “mixed-type”.
